Laboratory results: ChEMBL document CHEMBL2424621, “Discovery, synthesis and biological evaluation of cycloprotoberberine derivatives as potential antitumor agents” (Eur J Med Chem, 2013)
Converted amounts (≈) assume the structure as drawn. The source made the active and inactive calls. The calls are words filed in the database; no cut-off is given here.

Tests used:
[1] = target: T1, DNA topoisomerase 1 (Homo sapiens) (UniProt P11387); details: 18 to 36 uM
T1 sequence (whole entry): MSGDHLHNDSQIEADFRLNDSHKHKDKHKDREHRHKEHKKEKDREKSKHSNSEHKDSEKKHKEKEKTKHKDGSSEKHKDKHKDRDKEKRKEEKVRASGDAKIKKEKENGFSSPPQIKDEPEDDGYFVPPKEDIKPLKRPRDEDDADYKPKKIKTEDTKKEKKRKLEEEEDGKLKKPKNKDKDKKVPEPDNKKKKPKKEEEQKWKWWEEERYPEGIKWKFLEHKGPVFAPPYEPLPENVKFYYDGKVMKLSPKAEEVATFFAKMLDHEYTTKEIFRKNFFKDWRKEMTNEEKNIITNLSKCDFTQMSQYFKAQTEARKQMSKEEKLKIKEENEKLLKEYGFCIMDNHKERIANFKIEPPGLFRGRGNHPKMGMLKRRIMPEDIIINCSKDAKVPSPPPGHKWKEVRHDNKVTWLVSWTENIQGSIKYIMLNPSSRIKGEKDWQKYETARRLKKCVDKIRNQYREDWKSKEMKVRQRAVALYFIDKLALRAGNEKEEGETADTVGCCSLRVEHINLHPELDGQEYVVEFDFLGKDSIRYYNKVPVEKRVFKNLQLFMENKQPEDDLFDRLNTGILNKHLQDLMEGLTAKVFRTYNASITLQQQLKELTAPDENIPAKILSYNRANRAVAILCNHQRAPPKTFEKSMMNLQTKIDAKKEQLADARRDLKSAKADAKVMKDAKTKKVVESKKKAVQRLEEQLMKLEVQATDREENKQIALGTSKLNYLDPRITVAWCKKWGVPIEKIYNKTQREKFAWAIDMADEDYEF

HepG2 [2] = assay: Antiproliferative activity against human HepG2 cells assessed as growth inhibition at 0.6 ug/ml after 48 hrs by SRB assay; assay type: functional; details: HepG2, 48 h, read-out: GI
Method in brief: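 Single-concentration SRB screen. HepG2 cells were grown in MEM-EBSS with 10% FBS and exposed to 0.6 µg/mL compound for 48 h alongside untreated controls. Cells were fixed with TCA and stained with SRB, then read at 492 nm. Results are given as % inhibition versus control, from triplicates reported as mean and SD.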

HepG2 [3] = assay: Antiproliferative activity against human HepG2 cells assessed as growth inhibition after 24 hrs by SRB assay; assay type: functional, cell-based; details: HepG2, 24 h
Method in brief: (§1)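 SRB assay. Cells were seeded at 4×10^3–8×10^3/mL in MEM-EBSS with 10% heat-inactivated FBS at 37 °C and 5% CO2, then treated at 0.039, 0.15, 0.63 and 2.5 µg/mL for 24 or 48 h. Cells were fixed with 50% TCA, stained with 0.4% SRB in 1% acetic acid and solubilized in 10 mM Trizma base, with absorbance read at 492 nm. IC50 is the concentration giving 50% of control cell number, from triplicates reported as mean and SD.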

HepG2 [4] = assay: Antiproliferative activity against human HepG2 cells assessed as growth inhibition after 48 hrs by SRB assay; assay type: functional, cell-based; details: HepG2, 48 h
Method in brief: as §1

HCT-116 [5] = assay: Antiproliferative activity against human HCT116 cells assessed as growth inhibition after 48 hrs by SRB assay; assay type: functional, cell-based; details: HCT-116, 48 h
Method in brief: as §1

HCT-116 [6] = assay: Antiproliferative activity against human HCT116 cells assessed as growth inhibition after 24 hrs by SRB assay; assay type: functional, cell-based; details: HCT-116, 24 h
Method in brief: as §1

[7] = Antiproliferative activity against human MCF7/ADR cells assessed as growth inhibition after 24 to 48 hrs by SRB assay; assay type: functional, cell-based; details: NCI/ADR-RES
Method in brief: (§2)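 Parental MCF-7 cells and doxorubicin-resistant MCF-7/ADrR cells were tested; the resistant line was maintained in medium containing DOX. Each line was treated at 0.039–2.5 µg/mL for 24 and 48 h. Growth was read by SRB staining after TCA fixation, with absorbance at 492 nm. IC50 is the concentration reducing cell number to 50% of control, from triplicates.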

HCT-116 [8] = assay: Cell cycle arrest in human HCT116 cells assessed as accumulation at G2/M phase at 0.5 ug/ml after 4 hrs using propidium iodide staining by flow cytometric analysis (reference value: 22.2%); assay type: functional
HCT-116 [9] = assay: Cell cycle arrest in human HCT116 cells assessed as accumulation at S phase at 0.5 ug/ml after 24 hrs using propidium iodide staining by flow cytometric analysis (reference value: 29.1%); assay type: functional
HCT-116 [10] = assay: Cell cycle arrest in human HCT116 cells assessed as accumulation at G2/M phase at 0.5 ug/ml after 24 hrs using propidium iodide staining by flow cytometric analysis (reference value: 22.2%); assay type: functional
[11] = target: T1, DNA topoisomerase 1 (Homo sapiens); assay: Inhibition of human DNA topoisomerase 1 assessed as decrease in mobility of relaxed isomers of supercoiled pBR322 DNA at 15 uM after 30 mins
Method in brief: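 Gel-based relaxation assay with 1 unit human Top I. Enzyme was preincubated with compound at 37 °C for 20 min, then 0.5 µg supercoiled pBR322 DNA was added and incubated at 37 °C for 30 min. Reactions were stopped with 0.5% SDS, bromophenol blue and 15% glycerol. Relaxed and supercoiled forms were resolved by agarose electrophoresis.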

MCF7 = assay: Antiproliferative activity against human MCF7 cells assessed as growth inhibition after 24 to 48 hrs by SRB assay; assay type: functional, cell-based
Method in brief: as §2

HCT-116 [12] = assay: Cell cycle arrest in human HCT116 cells assessed as accumulation at S phase at 0.5 ug/ml after 12 hrs using propidium iodide staining by flow cytometric analysis (reference value: 29.1%); assay type: functional
HCT-116 [13] = assay: Cell cycle arrest in human HCT116 cells assessed as accumulation at S phase at 0.5 ug/ml after 4 hrs using propidium iodide staining by flow cytometric analysis (reference value: 29.1%); assay type: functional
HCT-116 [14] = assay: Cell cycle arrest in human HCT116 cells assessed as accumulation at G0/G1 phase at 0.5 ug/ml after 4 hrs using propidium iodide staining by flow cytometric analysis (reference value: 48.7%); assay type: functional
HCT-116 [15] = assay: Cell cycle arrest in human HCT116 cells assessed as accumulation at G0/G1 phase at 0.5 ug/ml after 24 hrs using propidium iodide staining by flow cytometric analysis (reference value: 48.7%); assay type: functional
HCT-116 [16] = assay: Cell cycle arrest in human HCT116 cells assessed as accumulation at G2/M phase at 0.5 ug/ml after 12 hrs using propidium iodide staining by flow cytometric analysis (reference value: 22.2%); assay type: functional
HCT-116 [17] = assay: Cell cycle arrest in human HCT116 cells assessed as accumulation at G0/G1 phase at 0.5 ug/ml after 12 hrs using propidium iodide staining by flow cytometric analysis (reference value: 48.7%); assay type: functional
[18] = target: DNA topoisomerase 2-alpha (Homo sapiens) (UniProt P11388); assay: Inhibition of human DNA topoisomerase 2 assessed as decatenation of kinetoplast DNA at 15 ug/ml after 30 mins
Sequence of DNA topoisomerase 2-alpha (Homo sapiens) (P11388 whole entry): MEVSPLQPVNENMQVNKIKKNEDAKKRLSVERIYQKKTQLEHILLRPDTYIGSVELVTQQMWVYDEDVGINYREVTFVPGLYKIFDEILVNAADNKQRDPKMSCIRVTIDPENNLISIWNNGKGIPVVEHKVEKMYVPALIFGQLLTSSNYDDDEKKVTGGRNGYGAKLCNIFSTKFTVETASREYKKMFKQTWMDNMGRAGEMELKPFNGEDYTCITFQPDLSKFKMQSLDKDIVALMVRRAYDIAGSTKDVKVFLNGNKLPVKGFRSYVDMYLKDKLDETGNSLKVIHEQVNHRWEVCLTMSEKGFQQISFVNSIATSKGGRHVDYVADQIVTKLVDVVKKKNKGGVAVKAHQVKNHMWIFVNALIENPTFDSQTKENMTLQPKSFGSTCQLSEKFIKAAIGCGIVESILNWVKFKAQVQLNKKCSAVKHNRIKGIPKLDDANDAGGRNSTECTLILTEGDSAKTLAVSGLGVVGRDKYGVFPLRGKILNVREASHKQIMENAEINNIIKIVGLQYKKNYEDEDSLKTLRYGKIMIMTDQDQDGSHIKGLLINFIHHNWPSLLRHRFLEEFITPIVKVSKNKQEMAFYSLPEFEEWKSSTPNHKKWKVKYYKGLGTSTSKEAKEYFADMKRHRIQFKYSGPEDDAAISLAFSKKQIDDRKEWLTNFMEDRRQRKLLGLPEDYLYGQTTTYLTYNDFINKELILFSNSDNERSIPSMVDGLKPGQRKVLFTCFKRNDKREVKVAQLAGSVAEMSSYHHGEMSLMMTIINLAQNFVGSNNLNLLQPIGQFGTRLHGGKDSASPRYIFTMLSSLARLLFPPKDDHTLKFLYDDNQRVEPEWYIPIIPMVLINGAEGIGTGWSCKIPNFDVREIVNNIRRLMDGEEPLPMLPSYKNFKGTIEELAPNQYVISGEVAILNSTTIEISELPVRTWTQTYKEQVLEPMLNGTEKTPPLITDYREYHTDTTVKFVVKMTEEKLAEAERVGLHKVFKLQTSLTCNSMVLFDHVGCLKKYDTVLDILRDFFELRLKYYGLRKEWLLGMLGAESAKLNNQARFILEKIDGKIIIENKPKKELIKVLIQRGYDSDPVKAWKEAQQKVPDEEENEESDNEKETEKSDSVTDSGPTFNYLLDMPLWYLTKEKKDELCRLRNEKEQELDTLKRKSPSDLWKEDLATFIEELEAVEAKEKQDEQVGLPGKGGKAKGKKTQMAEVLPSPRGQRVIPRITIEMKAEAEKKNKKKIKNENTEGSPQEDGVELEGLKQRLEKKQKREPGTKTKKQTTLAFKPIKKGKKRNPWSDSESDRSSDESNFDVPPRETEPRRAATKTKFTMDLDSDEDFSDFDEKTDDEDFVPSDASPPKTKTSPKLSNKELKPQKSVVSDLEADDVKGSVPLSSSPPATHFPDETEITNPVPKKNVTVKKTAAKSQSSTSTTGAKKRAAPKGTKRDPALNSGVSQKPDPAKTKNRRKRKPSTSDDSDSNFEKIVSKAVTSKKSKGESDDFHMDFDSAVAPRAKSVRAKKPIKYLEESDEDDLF
Method in brief: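 Decatenation assay with 0.15 µg kinetoplast DNA and 4 U human Top II. Buffer was 50 mM Tris-HCl pH 8, 120 mM KCl, 10 mM MgCl2, 0.5 mM ATP, 0.5 mM DTT and 30 µg/mL BSA, incubated at 37 °C for 30 min with or without compound. Reactions were stopped with Sarkosyl loading dye and run on 1% agarose in TAE at 4 V/cm for 40 min. Gels were stained with ethidium bromide and imaged under UV.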

[19] = target: DNA topoisomerase 2-alpha (Homo sapiens) (UniProt P11388); details: 100 ug/ml

Row | Compound | inhibition of growth at 0.6 µg/mL (HepG2 [2]) [%] | IC50 (HepG2 [3]) [nM] | IC50 (HepG2 [4]) [nM] | IC50 (HCT-116 [5]) [nM] | IC50 (HCT-116 [6]) [nM] | further results
1 | CC[C@@]1(O)C(=O)OCc2c1cc1n(c2=O)Cc2cc3cc(O)ccc3nc2-1 [HYDROXYCAMPTOTHECIN] | 85.4 | – | – | – | – | inhibition [1]: Active
2 | COc1ccc2c(c[n+]3c4c2ccc2c5c(cc(c24)CC3)OCO5)c1OC(=O)c1ccc(F)cc1F | 92.5 | 620 | 130 | 390 | 3110 | –
3 | COc1ccc2c(c[n+]3c4c2ccc2c5c(cc(c24)CC3)OCO5)c1OC(=O)c1ccc(F)c([N+](=O)[O-])c1 | 69.6 | – | – | – | – | –
4 | COc1ccc2c(c[n+]3c4c2ccc2c5c(cc(c24)CC3)OCO5)c1OC(=O)c1ccc(C)c([N+](=O)[O-])c1 | 50.9 | – | – | – | – | –
5 | COc1ccc(C(=O)Oc2c(OC)ccc3c2c[n+]2c4c3ccc3c5c(cc(c34)CC2)OCO5)cc1[N+](=O)[O-] | 53.6 | – | – | – | – | –
6 | COc1cccc2c1C(=O)c1c(O)c3c(c(O)c1C2=O)C[C@@](O)(C(=O)CO)C[C@@H]3O[C@H]1C[C@H](N)[C@H](O)[C@H](C)O1 [DOXORUBICIN] | – | – | – | – | – | IC50 [7]: 24.4 µg/mL (≈ 44.9 µM)
7 | COc1ccc2c(c[n+]3c4c2ccc2c5c(cc(c24)CC3)OCO5)c1OC(=O)c1ccccc1Cl | 62.3 | – | – | – | – | –
8 | CCOc1c(OC)ccc2c1c[n+]1c3c2ccc2c4c(cc(c23)CC1)OCO4 | 41.9 | – | – | – | – | –
9 | COc1ccc2c(c[n+]3c4c2ccc2c5c(cc(c24)CC3)OCO5)c1OC(=O)c1ccc(C)cc1 | 63.7 | – | – | – | – | –
10 | COc1ccc2c(c[n+]3c4c2ccc2c5c(cc(c24)CC3)OCO5)c1OC(=O)c1ccc2c(c1)OCO2 | 88.6 | 420 | 220 | 450 | 3060 | –
11 | COc1ccc2c(c[n+]3c4c2ccc2c5c(cc(c24)CC3)OCO5)c1OC(=O)c1ccccc1.[Cl-] | 86.6 | 470 | 140 | 410 | 5610 | IC50 [7]: 3.66 µg/mL; Activity (HCT-116 [8]): 29.3%; Activity (HCT-116 [9]): 24.6%; Activity (HCT-116 [10]): 73.3%; inhibition [11]: Active; IC50 (MCF7): 2.5 µg/mL; Activity (HCT-116 [12]): 45.9%; Activity (HCT-116 [13]): 57.5%; Activity (HCT-116 [14]): 13.2%; Activity (HCT-116 [15]): 2.18%; Activity (HCT-116 [16]): 51.8%; Activity (HCT-116 [17]): 2.29%; inhibition [18]: Active
12 | COc1ccc2c(c[n+]3c4c2ccc2c5c(cc(c24)CC3)OCO5)c1OC(=O)c1ccc(F)cc1 | 70.3 | – | – | – | – | –
13 | CCCCOc1c(OC)ccc2c1c[n+]1c3c2ccc2c4c(cc(c23)CC1)OCO4 | 62.6 | – | – | – | – | –
14 | COc1ccc(C(=O)Oc2c(OC)ccc3c2c[n+]2c4c3ccc3c5c(cc(c34)CC2)OCO5)cc1 | 84.5 | 440 | 410 | 430 | 390 | –
15 | COc1cc(C(=O)Oc2c(OC)ccc3c2c[n+]2c4c3ccc3c5c(cc(c34)CC2)OCO5)cc(OC)c1OC | 86.5 | 380 | 320 | 370 | 920 | –
16 | COc1ccc2c(c[n+]3c4c2ccc2c5c(cc(c24)CC3)OCO5)c1OCc1ccc(F)cc1F | 50.7 | – | – | – | – | –
17 | COc1ccc2c(c[n+]3c4c2ccc2c5c(cc(c24)CC3)OCO5)c1OS(=O)(=O)c1ccccc1 | 56.2 | – | – | – | – | –
18 | COc1ccc2c(c[n+]3c4c2ccc2c5c(cc(c24)CC3)OCO5)c1OC(C)=O | 88.7 | 1010 | 190 | 840 | 90 | –
19 | COc1ccc2c(c[n+]3c4c2ccc2c5c(cc(c24)CC3)OCO5)c1OC(=O)c1ccccc1F | 93.7 | 930 | 150 | 280 | 420 | –
20 | COc1cc([C@@H]2c3cc4c(cc3[C@@H](O[C@@H]3O[C@@H]5CO[C@@H](C)O[C@H]5[C@H](O)[C@H]3O)[C@H]3COC(=O)[C@H]23)OCO4)cc(OC)c1O | – | – | – | – | – | inhibition [19]: Active
21 | COc1ccc2c(c[n+]3c4c2ccc2c5c(cc(c24)CC3)OCO5)c1OS(=O)(=O)c1ccc(NC(C)=O)cc1 | 8.9 | – | – | – | – | –
22 | COc1ccc2c(c[n+]3c4c2ccc2c5c(cc(c24)CC3)OCO5)c1OCc1ccccc1 | 53.3 | – | – | – | – | –
23 | COc1ccc2c(c[n+]3c4c2ccc2c5c(cc(c24)CC3)OCO5)c1O | 50 | – | – | – | – | –
24 | COc1ccc2c(c[n+]3c4c2ccc2c5c(cc(c24)CC3)OCO5)c1OC | 53.4 | 1200 | 710 | 1710 | 560 | –
